According to ChEMBL document CHEMBL1135047, “Discovery of 5-hydroxyalkyl-4-phenylpyridines as a new class of glucagon receptor antagonists” (Bioorg Med Chem Lett, 2002):

biological target: T1, Glucagon receptor (Homo sapiens, UniProt P47871); assay: Inhibitory concentration against binding to the human glucagon receptor (hGR)
T1 sequence (P47871 whole entry): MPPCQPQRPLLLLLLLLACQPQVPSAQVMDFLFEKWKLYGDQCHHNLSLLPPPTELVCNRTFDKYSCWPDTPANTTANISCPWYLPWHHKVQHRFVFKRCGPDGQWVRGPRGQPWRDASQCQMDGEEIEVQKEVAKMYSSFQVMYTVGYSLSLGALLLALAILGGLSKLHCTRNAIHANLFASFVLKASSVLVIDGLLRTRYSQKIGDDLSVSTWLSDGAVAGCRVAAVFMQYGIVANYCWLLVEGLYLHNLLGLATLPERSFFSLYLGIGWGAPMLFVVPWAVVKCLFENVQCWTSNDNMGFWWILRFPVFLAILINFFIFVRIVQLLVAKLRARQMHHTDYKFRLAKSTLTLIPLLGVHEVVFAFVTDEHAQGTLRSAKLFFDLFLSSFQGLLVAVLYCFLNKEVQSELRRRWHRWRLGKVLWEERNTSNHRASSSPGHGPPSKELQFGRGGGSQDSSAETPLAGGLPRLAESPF

IC50 | SMILES
> 20 µM | CCc1nc(CC)c(CO)c(-c2ccccc2)c1CC
20 µM | CCCCCc1c(CC)nc(CC)c(CO)c1-c1ccccc1
6 µM | C=Cc1c(C(C)C)nc(C(C)C)c(CO)c1-c1ccc(F)cc1
7 µM | CC(C)=Cc1c(C(C)C)nc(C(C)C)c(CO)c1-c1ccc(F)cc1
0.3 µM | CCCCCc1c(C(C)C)nc(C(C)C)c(C(C)O)c1-c1ccc(F)cc1 (configuration not stated)
0.35 µM | CCCCCCc1c(C(C)C)nc(C(C)C)c(CO)c1-c1ccc(F)cc1
0.25 µM | CCCCc1c(C(C)C)nc(C(C)C)c(C(C)O)c1-c1ccc(F)cc1 (configuration not stated)
0.7 µM | CCCCCc1c(C(C)C)nc(C(C)C)c(CO)c1-c1ccc(F)cc1
9 µM | COCc1c(C(C)C)nc(C(C)C)c(CO)c1-c1ccc(F)cc1
9.5 µM | COC(=O)c1c(C(C)C)nc(C(C)C)c(CO)c1-c1ccc(F)cc1
> 20 µM | CCCCCc1c(C)nc(C)c(CO)c1-c1ccccc1
1.4 µM | CCCCCc1c(C(C)C)nc(C(C)C)c(CO)c1-c1ccccc1
> 20 µM | CCc1c(C)nc(C)c(CO)c1-c1ccccc1
> 20 µM | CC(C)c1nc(C(C)C)c(CO)c(-c2ccc(F)cc2)c1CO
1.8 µM | CCc1c(C(C)C)nc(C(C)C)c(CO)c1-c1ccccc1
0.15 µM | CCCCCc1c(C(C)C)nc(C(C)C)c([C@@H](C)O)c1-c1ccc(F)cc1 (single isomer, unassigned)

biological target: T1, Glucagon receptor; assay: Inhibitory concentration against cAMP production in hGR-CHO cells; format: functional, cell-based
In short: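 hGR-CHO cells grown to confluency, preincubated 10 min at 37 °C in assay buffer, then 10 min with 100 µM isobutylmethylxanthine. Test compound at 10 nM to 10 µM final, then glucagon at 10 pM final; 15 min incubation. Stopped with 65% ethanol; extracted cAMP measured by SPA assay. DMSO 0.1% control.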

IC50 | SMILES
2 µM | CC(C)=Cc1c(C(C)C)nc(C(C)C)c(CO)c1-c1ccc(F)cc1
